Where “and” joins values, the source holds several entries; their conditions need not be identical. Identical values can stand only once.
Assays:
[1] = tested on: HEK-293T; assay: Multiplex assay against HEK293T; assay type: toxicity, cell-based; conditions: human
Summary of the method: (§1)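 Live cells carried four stains from seeding: Hoechst33342, BioTracker Green Microtubule Cytoskeleton Dye, MitoTracker Red and Annexin V Alexa Fluor 680. They were imaged on a CQ1 microscope at 37°C and 5% CO2 after compound addition. Using CellPathfinder machine-learning gating, cells were split into Hoechst high-intensity objects or normal cells, normal cells into healthy, pyknosed or fragmented nuclei, and pyknosed cells into mitotic or apoptotic; tubulin, mitochondrial-mass and membrane-permeability phenotypes are per cents of healthy-nucleus cells.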

[2] = tested on: U2OS; assay: Multiplex assay against U2OS; assay type: toxicity, cell-based; conditions: human; summary of the method: as §1
[3] = 24 h, 1 µM, compound concentration 1 uM
[4] = 24 h, 10 µM, compound concentration 10 uM
[5] = 48 h, 1 µM, compound concentration 1 uM
[6] = 48 h, 10 µM, compound concentration 10 uM
[7] = 12 h, 1 µM, compound concentration 1 uM
[8] = 12 h, 10 µM, compound concentration 10 uM

For Cc1ccc(C(C)(O)c2nc3ccccc3s2)c(C)c1 (stereo not drawn), the “Total Cell Count” value [1, 3] was 645 and 447, the “Population Apoptotic (%)” value [1, 4] was 28% and 36% and the “Population Fragmented Nuclei (%)” value [1, 4] was 6% and 10%. The “Population Healthy Nuclei (%)” value [1, 4] was 82% and 78%, the “Population Hoechst High Intensity Objects (%)” value [1, 4] was 8% and 6% and the “Population Membrane Permeable-Phenotype (%)” value [1, 4] was 0%. For the same compound, the “Population Mitochondria Different-Phenotype (%)” value [1, 4] was 42% and 63%, the “Population Mitotic Cells (%)” value [1, 4] was 71% and 63% and the “Population Normal (%)” value [1, 4] was 91% and 93%. The “Population Pyknosed Nuclei (%)” value [1, 4] was 11% and 10%, the “Population Tubulin-Different-Phenotype (%)” value [1, 4] was 34% and 23% and the “Total Cell Count” value [1, 4] was 487 and 379. The “Population Apoptotic (%)” value [1, 5] was 17% and 34%, the “Population Fragmented Nuclei (%)” value [1, 5] was 20% and 13% and the “Population Healthy Nuclei (%)” value [1, 5] was 73% and 78%. The “Population Hoechst High Intensity Objects (%)” value [1, 5] was 2% and 3%, the “Population Membrane Permeable-Phenotype (%)” value [1, 5] was 1% and the “Population Mitochondria Different-Phenotype (%)” value [1, 5] was 15% and 22%. The “Population Mitotic Cells (%)” value [1, 5] was 82% and 65%, the “Population Normal (%)” value [1, 5] was 97% and 96% and the “Population Pyknosed Nuclei (%)” value [1, 5] was 5% and 8%. For the same compound, the “Population Tubulin-Different-Phenotype (%)” value [1, 5] was 12% and 11%, the “Total Cell Count” value [1, 5] was 964 and 621 and the “Population Apoptotic (%)” value [1, 6] was 33% and 50%. The “Population Fragmented Nuclei (%)” value [1, 6] was 14% and 13%, the “Population Healthy Nuclei (%)” value [1, 6] was 76% and 80% and the “Population Hoechst High Intensity Objects (%)” value [1, 6] was 2% and 3%. The “Population Membrane Permeable-Phenotype (%)” value [1, 6] was 0% and 1%, the “Population Mitochondria Different-Phenotype (%)” value [1, 6] was 28% and 33% and the “Population Mitotic Cells (%)” value [1, 6] was 66% and 50%. For the same compound, the “Population Normal (%)” value [1, 6] was 97% and 96%, the “Population Pyknosed Nuclei (%)” value [1, 6] was 9% and 5% and the “Population Tubulin-Different-Phenotype (%)” value [1, 6] was 18% and 13%. The “Total Cell Count” value [1, 6] was 713 and 508, the “Population Apoptotic (%)” value [2, 7] was 86% and 100% and the “Population Fragmented Nuclei (%)” value [2, 7] was 19% and 17%. For the same compound, the “Population Healthy Nuclei (%)” value [2, 7] was 70% and 78%, the “Population Hoechst High Intensity Objects (%)” value [2, 7] was 3% and 0% and the “Population Membrane Permeable-Phenotype (%)” value [2, 7] was 4% and 9%. The “Population Mitochondria Different-Phenotype (%)” value [2, 7] was 1% and 4%, the “Population Mitotic Cells (%)” value [2, 7] was 13% and 0% and the “Population Normal (%)” value [2, 7] was 96% and 99%. The “Population Pyknosed Nuclei (%)” value [2, 7] was 9% and 3%, the “Population Tubulin-Different-Phenotype (%)” value [2, 7] was 2% and 5% and the “Total Cell Count” value [2, 7] was 249 and 141. The “Population Apoptotic (%)” value [2, 8] was 100% and 66%, the “Population Fragmented Nuclei (%)” value [2, 8] was 25% and 18% and the “Population Healthy Nuclei (%)” value [2, 8] was 67% and 77%. The “Population Hoechst High Intensity Objects (%)” value [2, 8] was 2% and 4%, the “Population Membrane Permeable-Phenotype (%)” value [2, 8] was 9% and 3% and the “Population Mitochondria Different-Phenotype (%)” value [2, 8] was 3% and 1%. The “Population Normal (%)” value [2, 8] was 97% and 95%, the “Population Pyknosed Nuclei (%)” value [2, 8] was 6% and 3% and the “Population Tubulin-Different-Phenotype (%)” value [2, 8] was 3% and 1%. For the same compound, the “Total Cell Count” value [2, 8] was 234 and 89, the “Population Apoptotic (%)” value [2, 3] was 92% and 90% and the “Population Fragmented Nuclei (%)” value [2, 3] was 22% and 13%. The “Population Healthy Nuclei (%)” value [2, 3] was 69% and 80%, the “Population Hoechst High Intensity Objects (%)” value [2, 3] was 1% and 0% and the “Population Membrane Permeable-Phenotype (%)” value [2, 3] was 4% and 6%. The “Population Mitochondria Different-Phenotype (%)” value [2, 3] was 0% and 3%, the “Population Mitotic Cells (%)” value [2, 3] was 7% and 10% and the “Population Normal (%)” value [2, 3] was 98% and 99%. The “Population Pyknosed Nuclei (%)” value [2, 3] was 8% and 6%, the “Population Tubulin-Different-Phenotype (%)” value [2, 3] was 3% and 4% and the “Total Cell Count” value [2, 3] was 327 and 159. For the same compound, the “Population Apoptotic (%)” value [2, 4] was 88% and 75%, the “Population Fragmented Nuclei (%)” value [2, 4] was 22% and 16% and the “Population Healthy Nuclei (%)” value [2, 4] was 71% and 75%. The “Population Hoechst High Intensity Objects (%)” value [2, 4] was 1% and 4%, the “Population Membrane Permeable-Phenotype (%)” value [2, 4] was 5% and 3% and the “Population Mitochondria Different-Phenotype (%)” value [2, 4] was 3% and 1%. The “Population Mitotic Cells (%)” value [2, 4] was 11% and 25%, the “Population Normal (%)” value [2, 4] was 98% and 95% and the “Population Pyknosed Nuclei (%)” value [2, 4] was 6% and 7%. The “Population Tubulin-Different-Phenotype (%)” value [2, 4] was 3%, the “Total Cell Count” value [2, 4] was 272 and 113 and the “Population Apoptotic (%)” value [2, 5] was 88% and 94%. For the same compound, the “Population Fragmented Nuclei (%)” value [2, 5] was 16% and 15%, the “Population Healthy Nuclei (%)” value [2, 5] was 74% and 76% and the “Population Hoechst High Intensity Objects (%)” value [2, 5] was 2% and 3%. For the same compound, the “Population Membrane Permeable-Phenotype (%)” value [2, 5] was 5% and 6%, the “Population Mitochondria Different-Phenotype (%)” value [2, 5] was 2% and 3% and the “Population Mitotic Cells (%)” value [2, 5] was 11% and 5%. For the same compound, the “Population Normal (%)” value [2, 5] was 97% and 96%, the “Population Pyknosed Nuclei (%)” value [2, 5] was 9% and 8% and the “Population Tubulin-Different-Phenotype (%)” value [2, 5] was 2% and 5%. For the same compound, the “Total Cell Count” value [2, 5] was 442 and 215, the “Population Apoptotic (%)” value [2, 6] was 96% and 85% and the “Population Fragmented Nuclei (%)” value [2, 6] was 23% and 11%. The “Population Healthy Nuclei (%)” value [2, 6] was 69% and 83%, the “Population Hoechst High Intensity Objects (%)” value [2, 6] was 2% and 5% and the “Population Membrane Permeable-Phenotype (%)” value [2, 6] was 6% and 5%. For the same compound, the “Population Mitochondria Different-Phenotype (%)” value [2, 6] was 1%, the “Population Normal (%)” value [2, 6] was 97% and 94% and the “Population Pyknosed Nuclei (%)” value [2, 6] was 7% and 5%. The “Population Tubulin-Different-Phenotype (%)” value [2, 6] was 4% and the “Total Cell Count” value [2, 6] was 365 and 147.
